# Screening results from PubChem BioAssay.
# This is a sample that favours compounds with a hit; in the whole collection about 1.9% have one here.
# Runt-CBFb FRET: Runt domain-CBFb interaction inhibition. Q01196+Q13951. Cerulean-Runt/Venus-CBFb FRET ratio 530/480, 1 h. inhibition, % at 20 µM. hit rate 0.46% among 220,000;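 active = inhibition over about 50% at 20 µM in the single-dose screen, limit read from the data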;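 note: 0% = DMSO wells and 100% = excess unlabeled CBFb competitor control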
#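 Assay system: Cerulean-Runt domain / Medium: Tris 50 mM pH 7.5, KCl, K2SO4, 0.01% BSA / Timing: protein complex preformed 1 h, compound exposure 1 h, room temperature, dark / Measured by: FRET, excitation 422 nm, emission at 530 and 480 nm / Evaluation: loss of energy transfer signal / Control set: 5 µM unlabeled CBFb as full-inhibition high control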
# Hck Nef HTS: inhibitors of human Hck kinase activated by Nef | P08631 | Recombinant Hck-YEEI plus Nef, Z-Lyte FRET kinase assay | inhibition, % at 20 µM | hit rate 0.68% among 220,000 | AID 463187;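 active = Hck-Nef kinase inhibition above about 50%, limit read from the data; inactive = inhibition below that limit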;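 note: 0% = DMSO with Hck plus Nef and 100% = Hck alone without Nef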
# Target sequence (P08631 whole entry, looked up): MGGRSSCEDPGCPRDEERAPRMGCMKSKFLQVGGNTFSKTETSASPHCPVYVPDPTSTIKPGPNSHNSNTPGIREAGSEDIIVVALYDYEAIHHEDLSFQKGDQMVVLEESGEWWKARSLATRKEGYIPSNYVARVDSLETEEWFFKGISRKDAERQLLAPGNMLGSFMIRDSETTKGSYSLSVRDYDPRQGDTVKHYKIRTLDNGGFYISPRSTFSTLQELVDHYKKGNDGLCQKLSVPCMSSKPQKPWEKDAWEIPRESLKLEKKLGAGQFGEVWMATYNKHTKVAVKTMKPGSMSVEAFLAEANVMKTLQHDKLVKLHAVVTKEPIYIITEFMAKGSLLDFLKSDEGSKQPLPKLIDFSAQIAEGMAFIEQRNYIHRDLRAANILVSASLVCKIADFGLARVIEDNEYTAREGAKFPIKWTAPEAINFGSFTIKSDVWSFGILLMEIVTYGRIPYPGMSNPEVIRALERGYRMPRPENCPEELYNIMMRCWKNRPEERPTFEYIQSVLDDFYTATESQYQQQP
# RanGTP-Imp inh: disruptors of Ran-importin-beta complex formation – biochemical, FRET, CFP-Ran, YFP-importin-beta, homogeneous, primary screen; cell-free CFP-Ran/YFP-importin-beta FRET ratio; inhibition, % (no concentration beside the values); hit rate 1.1% among 300,000;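 active = more than half of the replicate wells show a fall in the fluorescence ratio signal beyond about 16%, limit read from the data, passing the limit was not always enough; inconclusive = exactly half of the replicate wells pass the set limit; inactive = fewer than half of replicates pass the limit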;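 note: 0% = DMSO wells and 100% = Ran loaded with GDP instead of GTP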
# Runt-SMMHC FRET: inhibitors of human RUNX1 Runt domain binding to CBFb-SMMHC; Q01196+Q13951; Cerulean-Runt/Venus-CBFb-SMMHC FRET ratio 530/480, 1 h; inhibition, % at 20 µM; hit rate 0.74% among 220,000;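 active = mean inhibition across duplicate retests at 20 µM reaching about 50%, limit read from the data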;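 note: 0% = DMSO wells and 100% = wells with excess untagged CBFb-SMMHC; inhibitors lower the FRET ratio by blocking Runt binding to CBFb-SMMHC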
# Starred values were filed as active, the others as inactive; ? = inconclusive; nt = not tested or not shown.
SMILES,Runt-CBFb FRET,Hck Nef HTS,RanGTP-Imp inh,Runt-SMMHC FRET
CN(C(=S)Nc1ccc(F)cc1)C1(c2ccccc2Cl)CCCCC1=O (stereo unspecified),87.7*,1.7,-1.7,-0.3
CCc1ccc(OCC(=O)N(Cc2cccs2)C2CCS(=O)(=O)C2)cc1 (stereo unspecified),nt,nt,3.9,nt
COc1ccc(CN2CCN(c3nc4ccccc4s3)CC2)cc1,nt,nt,-3.4,nt
Cc1cc(=O)oc2cc(OC(=O)c3nn(C(C)C)c(=O)c4ccccc34)ccc12,41.7,19.1,2.2,89.9*
CCCCCCc1cc2cc(S(=O)(=O)c3ccc(C)cc3)c(=O)oc2cc1O,5.5,80.3*,162.6*,80.8
Cn1cc(/C=N\O)nc2c(=O)n(-c3ccccc3)c(=O)nc1-2,83.5*,29.7,33.5*,94.6*
O=S(=O)(Nc1cccc2ncccc12)c1cccs1,-0.8,1.8,3.2,2.1
C=C1CCc2c([nH]c3ccc(OCC(C)C)cc23)C1=O,nt,nt,0.5,nt
CCn1cc(-c2cc(C(=O)O)c3ccccc3n2)cn1,-0.6,5.7,?,0.7
CCN(CC(=O)Nc1c(F)cccc1F)C(=O)c1ccc(N2CCCC2=O)cc1,nt,nt,-3.8,nt
CCC(=O)N1CC2(C)CN(C(=O)CC)CC(C)(C1)C2,-0.8,2.9,16.9*,2.6
Cc1cc(N2CCOCC2)n2nc(C)c(-c3ccccc3)c2n1,85.7*,1.4,nt,135.8
COc1ccc(/C=C2/SC(=S)N(c3ccc(S(=O)(=O)Nc4nccs4)cc3)C2=O)cc1,-9.8,59.2*,-5.6,-20.9
Nc1c(C(=O)NCc2ccco2)c2nc3ccccc3nc2n1CCc1ccc(F)cc1,2.7,35.7,58.3*,21.1
CCc1cc(=O)oc2cc3occ(C)c3cc12,-0.1,8.4,0.3,1.1
Cc1sc2nc(-c3cccs3)oc(=O)c2c1C,nt,nt,32.2*,nt
C=C1c2cc(C)c(C)cc2NC(=O)N1c1ccccc1,2.9,19.7,-0.1,60.2*
CC(=O)c1ccc(C(=O)Nc2sc3c(c2C(N)=O)CCN(Cc2ccccc2)C3)cc1,nt,nt,55.3*,nt
COc1ccccc1N(CC(=O)NC1CCCC1)C(=O)CNC(=O)c1cccs1,nt,nt,2.3,nt
N#CCC(CNc1ncc(C(F)(F)F)cc1Cl)OC(=O)c1ccc(Cl)cc1Cl (stereo unspecified),-4.1,0.2,0.0,-5.5
O=C(COc1ccc(Br)cc1)N(Cc1cccs1)C1CCS(=O)(=O)C1 (stereo unspecified),nt,nt,18.1*,nt
O=C1OC(c2ccc(Cl)cc2)=C/C1=C/c1cccnc1,nt,nt,3.6,nt
COc1ccc(NC(=O)C(=O)NCCC2CCCCN2S(=O)(=O)c2ccccc2)cc1 (stereo unspecified),nt,nt,-3.6,nt
Cc1cc(NC(=O)C(C)Oc2ccccc2)no1 (stereo unspecified),nt,nt,-3.3,nt
Cc1ccc(NC(=O)COC(=O)CN2C(=O)c3ccccc3C2=O)cc1S(=O)(=O)N(C)C,-0.1,-11.4,39.8*,1.1
SMILES,Runt-CBFb FRET,Hck Nef HTS,RanGTP-Imp inh,Runt-SMMHC FRET
O=C(O)C1CCCC2CN3CCc4c([nH]c5ccccc45)C3C(O)C21 (stereo unspecified),nt,nt,30.0*,nt
O=C(CN1CCCCC1)Nc1ccc(Br)cc1[N+](=O)[O-],0.5,-0.5,-2.4,-0.2
C#CCOC(=O)CCCC(=O)NCCCCCCCC,-4.3,-7.9,3.2,-22.9
CCOC(=O)c1c(=O)n(O)c2ccc(OC)cc2[n+]1[O-],-189.0,-3.6,-4.0,-155.5
Cc1c(N=C2SCC(=O)N2/N=C/c2ccccc2)c(=O)n(-c2ccccc2)n1C,0.1,1.9,0.1,0.5
Cc1nc(Oc2ccccc2)c2ccccc2n1,-0.4,4.5,6.4,-0.4
Cc1cc(C)n2nc(C)c(-c3ccccc3)c2n1,nt,nt,4.5,nt
Cc1cc(=O)[nH]c(SCc2ccc(Cl)cc2Cl)n1,nt,nt,-4.0,nt
CC(C)Oc1ccc(C(=O)NCc2cccs2)cc1,-0.7,1.6,-0.5,-2.1
COC(=O)c1c(NC(=O)CCS(=O)(=O)c2ccccc2)sc2c1CCN(C)C2,nt,nt,78.8*,nt
Cc1cccn2c(=O)c3cc(C(=O)NCC4CCCO4)c(=N)n(C4CCCC4)c3nc12 (stereo unspecified),nt,nt,186.6*,nt
Cc1c(O)ccc2c(CN3CCN(Cc4ccccc4)CC3)cc(=O)oc12,nt,nt,54.0*,nt
CC(C)N1CCc2c(sc(NC(=O)CCS(=O)(=O)c3ccccc3)c2C#N)C1,nt,nt,168.5*,nt
O=C(CSc1c2c(nc3cc(Cl)ccc13)CCCC2)NCc1ccco1,3.4,-13.7,3.3,2.9
CC(C)N1CCc2c(sc(NC(=O)Cc3ccccc3)c2C(N)=O)C1,nt,nt,139.8*,nt
O=C(CSc1nc2c([nH]c3ccccc32)c(=O)n1-c1cccc(Cl)c1)N1CCOCC1,nt,52.6*,?,-0.9
COC(=O)c1c(NC(=O)CN2CCN(S(=O)(=O)c3ccccc3)CC2)sc2c1CCC(C)C2 (stereo unspecified),-0.5,1.7,3.2,-2.3
CCOc1ccc2nc(NCCNC(=O)CC)c(C#N)cc2c1,9.8,7.4,1.6,95.1*
CN1CCc2cc3c(c4c2[C@H]1[C@H](O)c1ccccc1-4)OCO3,-149.6,-1.8,-2.4,78.9
COc1ccccc1NC1=CC(=O)CC(c2ccccc2)C1 (stereo unspecified),2.4,2.7,55.3*,6.2
O=c1[nH]c(N/N=C/c2ccc(O)cc2)nc2ccccc12,45.4,3.3,-0.5,38.7
Nc1cc(=O)[nH]c(SCC(=O)Nc2cccc(Cl)c2)n1,0.0,-0.7,?,0.7
c1ccc(CNc2ncnc3nc[nH]c23)cc1,-0.4,1.0,-5.3,-2.1
O=S(=O)(Nc1c(S(=O)(=O)c2ccccc2)c2nc3ccccc3nc2n1C1CCCCC1)c1ccccc1,4.4,53.3*,6.2,11.2
O=C(NC(=S)NCCO)c1sc2ccccc2c1Cl,3.0,-0.1,-2.4,-7.3
SMILES,Runt-CBFb FRET,Hck Nef HTS,RanGTP-Imp inh,Runt-SMMHC FRET
CCCCn1c(NC(=O)c2ccc(F)cc2)c(C#N)c2nc3ccccc3nc21,nt,nt,17.6*,nt
O=C(O)c1cn[nH]c1-c1cccc([N+](=O)[O-])c1,-0.5,5.2,3.6,4.3
CC1CN(CC(=O)N2CCc3[nH]c4ccccc4c3C2)CC(C)O1 (stereo unspecified),-27.5,-1.9,27.7*,-7.4
N#CC1=C(N)Oc2cc(O)c(C=Nc3ccccc3)cc2C1c1ccccc1 (stereo unspecified),26.9,4.7,?,34.2
CCSC1=N/C(=C\c2ccc(C(=O)O)cc2)C(=O)S1,-0.8,8.0,-1.2,2.1
Cc1ccc(C2=C/C(=C/c3cccnc3)C(=O)O2)c(C)c1,1.6,1.9,33.8*,-1.7
N#CC1(Cc2ccc(Cl)cc2)c2ccccc2C=CN1C(=O)c1ccccc1 (stereo unspecified),-0.8,1.7,-3.0,-6.3
